From ChEMBL document CHEMBL4513216, “Probing the Open Global Health Chemical Diversity Library for Multistage-Active Starting Points for Next-Generation Antimalarials” (ACS Infect Dis, 2020)

Test: Toxicity liver stage against HepG2, at 10uM
Type: cell-based
Parameters: test concentration 10 uM, cell line HepG2-A16-CD81EGFP
Conditions: human, HepG2-A16-CD81EGFP cells; read-out: INHIBITION
How it was run: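 Uninfected HepG2-A16-CD81EGFP cells, 3 × 10^3 per well, 1536-well, plated on prespotted compound at 10 μM final, parasite-free screening media added to match infected plates; puromycin 10 μM positive, DMSO 0.5% negative; run in parallel with 48 h PbLuc assay at 37 °C, 5% CO2; viability by CellTiter-Glo luminescence, normalized to controls.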

Point of comparison: COc1cc(C(=O)N(C)Cc2cc(C(=O)O)c(C)o2)cc(OC)c1OC, cytotoxicity at 10 µM -1.76%. Against it:
- O=C1CCCc2cc(-c3csc(CCN4CCOC4=O)n3)ccc2N1 — higher, 0.196%
- Cc1ccc(C(CC(=O)O)NC(=O)CCc2cccs2)cc1 (stereo not given) — lower, -4.32%
- CCNC(=O)N1CC[C@H]2CC(=O)N(CC(N)=O)CC[C@H]2C1 — higher, 10%
- COCC(=O)Nc1ccc(-c2noc([C@@H]3CCCN3CC(C)C)n2)cn1 — higher, 5.82%
- COCCCNC(=O)Nc1ncc(-c2cccc(OC)c2)n1CCOC — higher, 18.6%
- CCNCCC(Cc1ccccc1)c1ccco1 (stereo not given) — higher, 5.31%
- O=C(NCc1ccccc1)NCC1CCN(Cc2ccsc2)CC1 — lower, -14.1%
- CCc1ccc(S(=O)(=O)NCCOc2ccc3nnc(C)n3n2)s1 — lower, -6.98%
- Cc1nnc(C2CCN(C(=O)c3cnc4ccccc4n3)CC2)s1 — higher, 7.1%
- CCc1ccc(C(=O)N2CCCC3(CCCC(=O)N3C)C2)cc1 (stereo not given) — lower, -5.72%
- Cc1noc(C2CCC3(CCN(C(=O)c4ccncn4)CC3)O2)n1 (stereo not given) — higher, 5.76%
- CCOCC1CN(C(=O)c2cccc(C)n2)Cc2cnn(C)c21 (stereo not given) — higher, 2.98%
- O=C(c1cc(-n2cnnn2)ccc1Cl)N1CCOCC1 — higher, 6.22%
- COCCCNC(=O)c1c(-n2cnnn2)sc2c1CCC2 — higher, 11.4%
- COc1ccc(-c2ccnc3nc(N4CCCCC4)[nH]c(=O)c23)cc1 — higher, 5.31%
- O=C(NCCn1ccc(-c2ccccn2)n1)c1ccncc1 — lower, -20.7%
- CCN(CC)CCNC(=O)c1cc(OC)c2ccoc2c1 — higher, -0.971%
- CCC1c2cccn2CCN1S(=O)(=O)N1CCOCC1 (stereo not given) — higher, 7.25%
- NC(=O)C1(CCCc2ccccn2)CCCN(CCO)C1 (stereo not given) — higher, 3.38%
- CC(=O)NCC(=O)N1C[C@@H]2CC[C@H](Oc3ccccc3Cl)[C@@H]2C1 — higher, 9.16%
- O=C(Cc1ccsc1)N1CCC(O)(CN2CCc3ccccc3C2)C1 (stereo not given) — lower, -7.27%
- CC(=O)N1C[C@@H](c2ccsc2)[C@@H]2CN(CC3CCCCC3)CC[C@@H]21 — lower, -7.99%
- c1cnc(N2CCC(OCC3CCCCO3)CC2)nc1 (stereo not given) — lower, -11.4%
- NC(=O)N1CCCN(CCCSCc2ccccc2)CC1 — lower, -2.17%
- CN(C(=O)c1ccccc1N(C)S(C)(=O)=O)c1ccc(C(C)(C)C)cc1 — higher, 5.17%
- Cc1cnn(C2CCCN(C(=O)c3cc(-c4ccco4)[nH]n3)C2)c1 (stereo not given) — lower, -9.48%
- CS(=O)(=O)c1ccc2c(c1)N(C(=O)Cc1cccc(F)c1)CCC2 — higher, 14.9%
- CNS(=O)(=O)c1ccc(F)c(C(=O)NCc2ccnc(OC)c2)c1 — lower, -9.8%
- CNC(=O)CCS(=O)(=O)Cc1nnnn1-c1ccccc1 — higher, 15.3%
- CCOc1c(F)cccc1C(=O)N(CC)C(C)c1ccncc1 (stereo not given) — higher, 11%
- O=C(Cn1cc(C2CC2)nn1)N(Cc1ccco1)Cc1cccs1 — lower, -13.3%
- O=C(c1ccc(CN2CCCCC2)cc1)N1CCCC1c1cccs1 (stereo not given) — lower, -7.15%
- COc1ccc(CN(C(=O)CCC(C)C)c2cnn(C)c2)c(OC)c1 — higher, -1.35%
- Cc1cc(C)c(S(=O)(=O)Nc2c(C)noc2C)cc1C(=O)O — lower, -8.18%
- CCCNC(=O)c1cc(Br)c2c(c1)OCCO2 — higher, 9.65%
- CN(C)c1ncccc1CNC(=O)N(Cc1ccccc1F)C1CC1 — higher, 2.6%
- CN(CCC(F)(F)F)C(=O)C1CSCN1C(=O)C(C)(C)C (stereo not given) — higher, 9.07%
- Cc1noc(C(C)C)c1C(=O)NS(=O)(=O)c1cccnc1 — higher, 0.345%
- CC(C)CN1CCC(NC(=O)c2ccc(F)cc2F)CC1 — lower, -3.1%
- CN(C)CC1CN(c2ncnc3ccsc23)CCO1 (stereo not given) — higher, 12%
- O=C(NCc1ccc(Cl)cc1Cl)NCC1(O)CCSC1 (stereo not given) — lower, -9.12%
- CCN(CC1CCOC1)C(=O)c1cc(OC)c2c(c1)OCCO2 (stereo not given) — lower, -7.35%
- CCN(C(=O)NCc1cccnc1N(C)C)C(C)c1cccnc1 (stereo not given) — lower, -4.6%
- CS(=O)(=O)CCN(CCc1cccc(F)c1)C1CC1 — higher, 11.4%
- Cc1csc(NC(=O)C2CCN(Cc3cccc4c3OCCO4)CC2)n1 — lower, -17.9%
- O=S(=O)(NCCSc1nncn1C1CC1)c1ccccc1 — lower, -14.1%
- CCS(=O)(=O)NC(CCSC)C(=O)Nc1ccc(C)cc1C (stereo not given) — lower, -8.9%
- CN(Cc1cccc(F)c1)C(=O)CS(=O)(=O)Cc1c(Cl)cccc1Cl — lower, -2.81%
- CN1CCN(C(=O)CCc2cccnc2)c2ccc(F)cc21 — lower, -2.23%
- COCCC1(CNC(=O)NC2CCCN(C)C2)CC1 (stereo not given) — higher, -0.926%
- O=C(O)CC(NC(=O)c1cc(Br)c[nH]1)c1ccccc1 (stereo not given) — higher, 1.22%
- N#Cc1cccc(CS(=O)(=O)NCC(O)Cc2ccccc2)c1 (stereo not given) — higher, 2.99%
- CCOC(CC)C(=O)NCc1ccnc(Oc2ccc(F)cc2)c1 (stereo not given) — higher, -1.43%
- CC(C)[C@H]1COC(=O)N1Cc1nncn1C(C)C — lower, -9.17%
- COc1ccccc1OC1(C(=O)O)CCN(c2ncccc2F)CC1 — lower, -12.9%
- Cc1ccc(C)c2c(O)cc(CNCC(=O)N3CCCC3)nc12 — lower, -12.4%
- COCC(NC1CSCCSC1)c1ccnn1C (stereo not given) — higher, 4.34%
- COc1ccc(OC)c(-c2nc(CN(C)Cc3noc(C)n3)c(C)o2)c1 — lower, -3.7%
- COC(=O)CNC(=O)N1CCC2(CC1)CC(c1ccccc1)CN(C)C2 (stereo not given) — higher, 0.761%
- CN(Cc1ccn[nH]1)C(=O)CCC(=O)NC1CCCC1 — higher, 0.324%
- Cc1ccc(C(=O)N2CCC(C(F)(F)F)CC2)cc1N1CCNC1=O — higher, 2.01%
- COC(=O)[C@@H]1C[C@H](NC(=O)c2cc(=O)[nH]c3ccc(C)cc23)CN1C — higher, 6.46%
- CCN1CCC2(CCC1=O)CN(c1cnc3ccccc3n1)CCN2C (stereo not given) — higher, 1.79%
- Oc1cc(CCC2CCCCN2)cc(-c2cccnc2)c1 (stereo not given) — higher, 4.11%
- Cc1ccc2nc(C)c(C)c(C(=O)NCCCn3cnnc3)c2c1 — lower, -2.89%
- C=C(C)COc1ccccc1C(=O)NCCCc1nnn[nH]1 — lower, -1.82%
- Cc1nonc1CN(C)Cc1nc(-c2ccccc2Cl)oc1C — lower, -3.04%
- O=C1CCC2(CCN(Cc3ccc(F)cc3Cl)CC2)CN1CCO — higher, 5.29%
- Cc1nc2cc(C(=O)N3C[C@@H](C(=O)O)[C@H](c4ccncc4)C3)ccc2[nH]1 — higher, 0.682%
- Cc1ccc(C2(O)CCN(C(=O)Cn3cc(C)c(=O)[nH]c3=O)CC2)nc1 — lower, -7.22%
- c1ccc(C(Cn2cccn2)Nc2cnccn2)cc1 (stereo not given) — higher, 2.99%
- Cc1ccc(C(=O)Nc2cn[nH]c2)cc1 — lower, -8.83%
- Cc1cc(C)n(CC2CCCN2C(=O)CCc2nccs2)n1 (stereo not given) — lower, -7.07%
- Cc1cnn(CC2CCCN2Cc2nc(N)c3ccccc3n2)c1 (stereo not given) — lower, -29.5%
- CS(=O)(=O)c1ccc(OCCCN2CCc3cncnc3C2)cc1 — lower, -15.3%
- COc1ccc(C(O)CN2CC(n3nc(C)cc3C)C2)cc1 (stereo not given) — lower, -15.3%
- CC(C)CS(=O)(=O)CC(=O)NC(C)c1nnc2n1CCC2 (stereo not given) — lower, -19.1%
- CC(C)(C)c1ncc(CNCC2CCCN2c2cccnn2)s1 (stereo not given) — lower, -3.33%
- OCC1CCCN1c1cc(NCc2cccs2)ncn1 (stereo not given) — lower, -5.62%
- Cn1ccc(CN2CCC(CN3CCOCC3)CC2)cc1=O — lower, -11%
- CC(Cn1cccn1)NC(=O)NCc1cccnc1 (stereo not given) — higher, -0.088%
- Cc1nc(CN2CCCC(N(C)CC(=O)Nc3cccnc3)C2)no1 (stereo not given) — lower, -7.88%
- CC(C)(O)CN1CCN(C(=O)c2cccc3[nH]ncc23)CC1 — higher, 3.28%
- CCn1cc(CN2CCCN(C(=O)CCc3ccncc3)CC2)cn1 — lower, -11.1%
- CC(C(=O)Nc1ccc(N2CCCC2)nc1)n1ccnc1 (stereo not given) — lower, -8.53%
- Cc1ccc(CNC(C)c2ccc3[nH]c(=O)[nH]c3c2)s1 (stereo not given) — lower, -10.7%
- CC(C)n1ccnc1CN1CCCN(C(=O)c2nccnc2N)CC1 — lower, -7.26%
- CC(NC(=O)NCCCc1n[nH]c(N)c1C#N)c1ccccc1 (stereo not given) — lower, -7.21%
- Cc1nn(C)cc1CCC(=O)N1CCCC(n2cncn2)C1 (stereo not given) — higher, 1.9%
- Cc1nc(C)n(C2CCCN(C(=O)c3ccccc3C)C2)n1 (stereo not given) — higher, 1.59%
- CC(=O)Nc1nc(C(=O)Nc2ccc(F)cc2)cs1 — higher, 6.47%
- O=C(CN(C1=NCCCC1)c1ccccc1)c1ccc(OC(F)F)cc1 — higher, 2.88%
- CNC(=O)[C@@H]1CCO[C@@H]2CCN(Cc3ccsc3)C[C@H]21 — lower, -78.3%
- C[C@@H]1C(=O)NC[C@H]2CN(Cc3ccc4c(c3)OCO4)C[C@H]21 — higher, 1.44%
- O=C(NCC1CC1)C1CN(c2ncccn2)Cc2ccnn2C1 (stereo not given) — higher, 0.705%
- Cn1cc(CN2C[C@H]3CCC[C@@H](CNc4ncccn4)[C@H]3C2)cn1 — lower, -2.57%
- CN(C)CCn1c2c(ccc1=O)CC(NCc1cnn(C)c1)CC2 (stereo not given) — lower, -105%
- O=C1CC(c2ccccc2)C2(CCN(CC3CC3)CC2)N1 (stereo not given) — lower, -6.47%
- Cc1cnc(N2CCc3cc(C(=O)O)c(N(C)C)nc3CC2)nc1 — lower, -104%
- Cc1ccc(C(=O)N2C[C@@H]3OCCN(C)[C@@H]3C2)cn1 — lower, -68.3%
- Cn1ccnc1CN1CCC(F)(F)C2(CCN(c3cccnc3)C2)C1 (stereo not given) — lower, -98.8%
- CN(Cc1cccnc1)CC1CN(C(=O)C2CC2)Cc2nccn2C1 (stereo not given) — lower, -79.8%
- Cc1ccc(N2CC[C@@H]3[C@@H]2CCN3C(=O)Cc2cccs2)nn1 — lower, -99.8%
- Cc1ccc(N2CC[C@H]3O[C@H](C(=O)NCc4ccco4)CC[C@H]32)nn1 — lower, -71.9%
- c1ccc(CN2CCC3(CC2)CC(Oc2cccnc2)C3)nc1 — lower, -111%
- Cc1cccc(CN2C(=O)CC[C@@H]3[C@H]2CCN3Cc2cccnc2)n1 — lower, -74.6%
- Cc1cccc(C(=O)N2C[C@@H]3C(CC(=O)Nc4cccnc4)[C@@H]3C2)n1 (stereo not given in full) — higher, -0.39%
- O=C(CCc1n[nH]c2c1CCCC2)N1C[C@H]2CC[C@@H](C1)N(CC1CC1)C2 — lower, -3.73%
- COc1ccnc(N2C[C@H]3CC[C@@H](C2)N(CC2CC2)C3)n1 — higher, -0.65%
